# Assay results as given in article PMC4834983 (Journal of medicinal chemistry, 2015).
# Experiments:
# MDA-MB-231 cells = assay: CyQuant cell proliferation assay; assay type: cell-based, human; details: Homo sapiens, MDA-MB-231, 72 h, read-out: IC50 cell proliferation MDA-MB-231
# Procedure, shortened: (§1)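 CyQuant DNA-dye proliferation assay on cultured cells after 72 h exposure to test compound. Viability expressed relative to DMSO-treated control cells.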
# SF295 cells = assay: CyQuant cell proliferation assay; assay type: cell-based; details: Homo sapiens, SF-295, 72 h, read-out: IC50 cell proliferation SF295
# Procedure, shortened: as §1
# pYStat3 = assay: Immunoblotting of pStat3 in treated U251MG cells; assay type: cell-based, human; details: 5 μM, glioma cells, immunoblotting
# Procedure, shortened: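 Whole-cell lysates from U251MG cells given test compound at 5 μM for 0–24 h, or at 0–5 μM for 2 h. Immunoblotted for pY705Stat3 and total Stat3, with GAPDH as loading reference.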
# Stat3 = Stat3 DNA-binding activity/EMSA of nuclear extracts from treated glioma cells; assay type: cell-based, human; details: 5 μM, glioma cells, EMSA
# Stat5:Stat5 = assay: Cell-free EMSA, EGF-stimulated NIH3T3/hEGFR nuclear extracts, MGFe probe; assay type: biochemical, mouse; details: 5 μM, 30 min pre-incubation
# Procedure, shortened: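 Nuclear extracts from EGF-stimulated NIH3T3/hEGFR fibroblasts, containing active Stat1, Stat3 and Stat5, preincubated with 5 μM test compound for 30 min at room temperature. Then incubated 30 min with 32P-labelled probe before EMSA: hSIE (Stat1/Stat3 binding) or MGFe (bovine β-casein element; Stat1/Stat5 binding). STAT:DNA bands quantified as percent of control.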
# G10 cells = assay: Growth of glioma patient-derived xenograft cells in vitro; assay type: cell-based; details: Homo sapiens, read-out: inhibitory activity against growth of G10 cells
# G22 cells [1] = assay: as above; assay type: cell-based; details: Homo sapiens, read-out: inhibitory activity against growth of G22 cells
# G12 cells = assay: as above; assay type: cell-based; details: Homo sapiens, read-out: inhibitory activity against G12 cell growth
# [2] = test system: U251MG subcutaneous tumor xenografts; assay: Subcutaneous glioma xenograft tumor growth; assay type: in vivo, mouse; details: 2 mg/kg, oral gavage, 33 days
# Procedure, shortened: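 Female athymic nude mice, 4 weeks old, injected subcutaneously in the left flank with 7.3 ×10^6 U251MG cells in PBS/matrigel. At 20 days (tumours 170–250 mm3), mice grouped by matched mean tumour size. Dosed 2 mg/kg by oral gavage in 1% DMSO vehicle, three times weekly, for 33 days. Caliper volumes (V = 0.52 × a2 × b) and body weights recorded; paired t test against vehicle.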
# [3] = Body weights and signs of toxicity in tumor-bearing mice; assay type: in vivo; details: 2 mg/kg, oral gavage, 33 days
# pStat3 [4] = assay: Immunoblots of tumor tissue lysates from treated mice; assay type: in vivo, mouse; details: four-to-five cases out of six
# Procedure, shortened: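 After oral dosing, lysates of residual subcutaneous U251MG tumour tissue from treated and 1% DMSO vehicle mice. Immunoblotted for pStat3 and Stat3, with GAPDH as loading reference.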
# U251MG cells [5] = assay: Colony survival assay; assay type: cell-based, human; details: 1 μM, treated once
# Procedure, shortened: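 Cells seeded as single cells at 250 per well and treated once the next day with test compound (0–5 μM) for 72 h. Grown until large colonies were visible: 1 week for NIH3T3, 2 weeks for U251MG. Colonies stained with crystal violet for 4 h and counted.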
# U251MG cells [6] = assay: Cell cycle distribution analysis; assay type: cell-based, human; details: 15 h treatment
# Procedure, shortened: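 U251MG cells synchronised by double thymidine block (2 mM) and released for 9 h, then given DMSO or 8 μM test compound for 15 h. Fixed overnight at −20 °C in 70% ethanol/3% FBS in PBS. Stained in PI/RNase buffer for 15 min at room temperature, then DNA content measured by flow cytometry.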
# G22 cells [7] = assay: 3D spheroid assay; assay type: cell-based, human; details: 5 μM, treated once
# pStat3 [8] = assay: Immunoblotting of pStat3 in patient-derived xenograft cells; assay type: cell-based, human; details: 5 μM, 3 h
# Procedure, shortened: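 Glioma patient-derived xenograft G22 cells (DMEM, 5–10% heat-inactivated FBS) given 5 μM test compound for 0–24 h. Whole-cell lysates immunoblotted for pStat3 and Stat3, with GAPDH as loading reference.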
# pErk1/2MAPK [9] = assay: Immunoblotting, EGF-stimulated NIH3T3/hEGFR fibroblasts; assay type: cell-based, mouse; details: 5 μM pre-treatment
# Procedure, shortened: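 NIH3T3/hEGFR fibroblasts pretreated with or without 5 μM test compound for 3 h, then stimulated with 1 μg/ml EGF for 12 min. Whole-cell lysates, equal total protein, immunoblotted for pStat1/Stat1, pStat5/Stat5 and pErk1/2/Erk1/2.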
# pS-Akt = assay: Immunoblotting, U251MG glioma cells; assay type: cell-based, human; details: 5 μM
# Procedure, shortened: (§2)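 U251MG cells given 5 μM test compound for 0–24 h. Whole-cell lysates of equal total protein immunoblotted for pErk1/2, Erk1/2, pS-Akt, Akt, pJAK2, JAK2, SOCS3 and PTP1B, with β-actin or GAPDH as loading reference.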
# pErk1/2MAPK [10] = assay: Immunoblotting, U251MG glioma cells; assay type: cell-based, human; details: 5 μM
# Procedure, shortened: as §2
# [11] = test system: suppressors of cytokine signaling (SOCS)3; assay: Immunoblotting, U251MG glioma cells; assay type: cell-based, human; details: 5 μM
# Procedure, shortened: as §2
# [12] = test system: protein tyrosine phosphatase (PTP)1B; assay: Immunoblotting, U251MG glioma cells; assay type: cell-based, human; details: 5 μM
# Procedure, shortened: as §2
# NIH3T3/v-Src fibroblasts = assay: Trypan blue exclusion viable cell counting; assay type: cell-based, mouse; details: 1 and 2.5 μM
# Procedure, shortened: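 Cells in culture treated once with increasing concentrations of test compound for 0–96 h. Harvested every 24 h, and viable cells counted by trypan blue exclusion under phase-contrast microscopy.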
smiles,measurement,setting,value
C/C=C(\C)C(=O)OCC1=C2/C(=C\[C@@]3(C)CC[C@](O)(O3)[C@H](C)C[C@@H]2O)OC1=O [Compound 22],IC50,MDA-MB-231 cells,5.2 to 9.1 µM
same,IC50,SF295 cells,7.4 to 18.3 µM
same,effect on pStat3 in treated tumor cells,pYStat3,strongly inhibited
same,effect on Stat3 DNA-binding activity in treated tumor cells,Stat3,strongly inhibited
same,"effect on Stat5:Stat5 activity, cell-free EMSA",Stat5:Stat5,weak effects
same,inhibition at 5 µM,G10 cells,45 to 60%
same,inhibition at 5 µM,G22 cells [1],45 to 60%
same,inhibition at 5 µM,G12 cells,25 to 35%
same,growth of subcutaneous U251MG xenografts,[2],inhibited growth
same,body weights or obvious signs of toxicity,[3],No significant changes
same,pStat3 and Stat3 levels in residual tumor tissues,pStat3 [4],lower
same,U251MG colony formation,U251MG cells [5],completely inhibited
same,cell cycle distribution,U251MG cells [6],induced G2/M accumulation
same,3D spheroid growth,G22 cells [7],decreased 3D spheroid growth
same,effect on Phospho-Stat3 in G22 cells,pStat3 [8],strongly inhibited
same,effect on EGF-stimulated pErk1/2MAPK levels,pErk1/2MAPK [9],no effect
same,effect on pS-Akt levels,pS-Akt,no effects
same,effect on pErk1/2MAPK levels,pErk1/2MAPK [10],no effects
same,effect on SOCS3 levels,[11],no effects
same,effect on PTP1B levels,[12],no effects
same,growth of NIH3T3/v-Src over normal NIH3T3 fibroblasts,NIH3T3/v-Src fibroblasts,preferential inhibition of growth
